In ChEMBL document CHEMBL2074314, “Involvement of human organic anion transporting polypeptide OATP-B (SLC21A9) in pH-dependent transport across intestinal apical membrane” (J Pharmacol Exp Ther, 2003) one finds Activity and activity data, which are given here for nine compounds.

Data set [1] addresses T1, Solute carrier organic anion transporter family member 2B1 (Homo sapiens, UniProt O94956).
T1 sequence (O94956 whole entry): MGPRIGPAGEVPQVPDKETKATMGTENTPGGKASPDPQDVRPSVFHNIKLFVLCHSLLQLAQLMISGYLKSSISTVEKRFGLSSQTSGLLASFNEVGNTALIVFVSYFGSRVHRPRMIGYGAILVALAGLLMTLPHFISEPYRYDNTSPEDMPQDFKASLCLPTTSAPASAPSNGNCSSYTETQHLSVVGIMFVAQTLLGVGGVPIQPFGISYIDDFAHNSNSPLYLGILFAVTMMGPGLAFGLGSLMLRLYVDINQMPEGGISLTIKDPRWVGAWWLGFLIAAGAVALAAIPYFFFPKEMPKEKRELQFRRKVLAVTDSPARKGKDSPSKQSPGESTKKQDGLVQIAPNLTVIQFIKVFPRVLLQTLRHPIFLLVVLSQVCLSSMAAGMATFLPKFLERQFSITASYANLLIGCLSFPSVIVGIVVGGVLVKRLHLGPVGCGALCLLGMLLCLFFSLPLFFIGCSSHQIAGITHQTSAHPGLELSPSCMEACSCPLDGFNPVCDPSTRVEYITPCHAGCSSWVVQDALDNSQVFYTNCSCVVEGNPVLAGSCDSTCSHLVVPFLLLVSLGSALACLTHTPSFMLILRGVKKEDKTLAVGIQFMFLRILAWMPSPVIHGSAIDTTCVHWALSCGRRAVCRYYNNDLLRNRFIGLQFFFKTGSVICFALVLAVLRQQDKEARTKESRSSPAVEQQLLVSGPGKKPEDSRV
The data set can be described thus: TP_TRANSPORTER: uptake (pH 5.5) in OATP-B-expressing HEK293 cells. In kind it is functional, cell-based. The conditions noted are these: hek293, pH 5.5.

Data set [2] concerns the target T2, OATP-B (SLCO2B1, OATP2B1) (Homo sapiens, UniProt O94956).
T2 sequence (O94956 whole entry): T1 sequence (O94956 whole entry)
The data set can be described thus: in vitro. The following applies: HEK293 cells expressing OATP-B, probe E1S (0.00476 uM).

Data set [3] addresses T2, OATP-B (SLCO2B1, OATP2B1). The data set can be described thus: TP_TRANSPORTER: inhibition of E1S uptake (E1S: 0.00476 uM, lactic acid: 10000 uM) in OATP-B-expressing HEK293 cells. The format is functional, cell-based. Further details: scale not given: the % may be the effect or the level left. The conditions noted are these: probe E1S (0.00476 uM), read-out: Activity. An outline of the steps:
(§1)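 HEK293 cells transfected with pcDNA3/OATP-B or empty vector (mock) by calcium phosphate, harvested 40-48 h later and suspended. Preincubated 20 min at 37°C at pH 7.4, then [3H]estrone-3-sulfate (4.76 nM) uptake for 10 min at 37°C in MES-buffered medium, pH 5.5. Cells separated by silicone oil centrifugal filtration and counted by scintillation. Mock-corrected uptake given as % of no-inhibitor control; mean ± S.E.M., n=3 or 4.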

Data set [4] addresses T2, OATP-B (SLCO2B1, OATP2B1). As to the kind of experiment: TP_TRANSPORTER: inhibition of E1S uptake (E1S: 0.00476 uM, phthalic acid: 10000 uM) in OATP-B-expressing HEK293 cells. In kind it is functional, cell-based. Also on record: scale not given: the % may be the effect or the level left. The conditions noted are these: probe E1S (0.00476 uM), read-out: Activity. The method, boiled down:
as §1

Data set [5] deals with T1, Solute carrier organic anion transporter family member 2B1. As to the kind of experiment: TP_TRANSPORTER: uptake (pH 7.4) in OATP-B-expressing HEK293 cells. In kind it is functional, cell-based. The conditions noted are these: hek293, pH 7.4.
Data set [6] concerns the target T2, OATP-B (SLCO2B1, OATP2B1). As to the kind of experiment: in vitro. The conditions noted are these: HEK293 cells expressing OATP-B, probe E1S (0.00476 uM). This is another data set of the same source.
Data set [7] deals with T2, OATP-B (SLCO2B1, OATP2B1). As to the kind of experiment: TP_TRANSPORTER: inhibition of E1S uptake (E1S: 0.00476 uM, citric acid: 10000 uM) in OATP-B-expressing HEK293 cells. The following applies: probe E1S (0.00476 uM), read-out: Activity. The format is functional, cell-based. Also on record: scale not given: the % may be the effect or the level left. An outline of the steps: as §1

Data set [8] has as its target T2, OATP-B (SLCO2B1, OATP2B1). The data set can be described thus: TP_TRANSPORTER: inhibition of E1S uptake (E1S: 0.00476 uM, oxalic acid: 10000 uM) in OATP-B-expressing HEK293 cells. In kind it is functional, cell-based. Further details: scale not given: the % may be the effect or the level left. The conditions noted are these: probe E1S (0.00476 uM), read-out: Activity. An outline of the steps:
as §1

In data set [9] the target is T2, OATP-B (SLCO2B1, OATP2B1). The data set can be described thus: TP_TRANSPORTER: inhibition of E1S uptake (E1S: 0.00476 uM, benzoic acid: 10000 uM) in OATP-B-expressing HEK293 cells. The conditions noted are these: probe E1S (0.00476 uM), read-out: Activity. Also on record: scale not given: the % may be the effect or the level left. In kind it is functional, cell-based. An outline of the steps: as §1

Regarding `CC[C@H](C)C(=O)O[C@H]1C[C@H](O)C=C2C=C[C@H](C)[C@H](CC[C@@H](O)C[C@@H](O)CC(=O)O)[C@H]21` [PRAVASTATIN], in data set [1], the Activity result is “substrate [+]”.

In data set [2], `CC(=O)O` [ACETIC ACID] showed an activity at 10000 uM of 86.1%. As for `C[C@@H](O)C(=O)O` [D-LACTIC ACID], the activity at 10000 uM in data set [3] was found to be 85.6%. In the case of `O=C(O)c1ccccc1C(=O)O` [PHTHALIC ACID], in data set [4], the activity at 10000 uM came to 42.7%. Take `C[C@]12CC[C@@H]3c4ccc(OS(=O)(=O)O)cc4CC[C@H]3[C@@H]1CCC2=O` [ESTRONE SULFURIC ACID]: the Activity result in [5] is “substrate [+]”.

As for `O=C(O)c1cccnc1` [NIACIN], the activity at 10000 uM in data set [6] was 59.7%. Regarding `O=C(O)CC(O)(CC(=O)O)C(=O)O` [CITRIC ACID], the activity at 10000 uM in data set [7] stood at 97.7%. Consider `O=C(O)C(=O)O` [OXALIC ACID], for which the activity at 10000 uM in data set [8] was 83.9%. With `O=C(O)c1ccccc1` [BENZOIC ACID], the activity at 10000 uM in data set [9] was 56.1%.
